Screening data deposited in PubChem BioAssay by Broad Institute.
IDH1 mut inh: IDH1 R132H (human) inhibition. O75874. IDH1 R132H reductase, diaphorase/resazurin fluorescence, 60 min. inhibition, % at 10 µM. hit rate 0.18% among 70,000; in the data active means inhibition above about 34%; inconclusive means no clear call, values can overlap the other calls; inactive means below about 11%;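 further: 0% = DMSO and 100% = no enzyme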
KDM4C inh: inhibitors of human demethylase GASC-1 KDM4C | Q9H3R0 | GST-KDM4C 2-372, H3K9me3 peptide, LANCE TR-FRET | inhibition, % at 12.5 µM | hit rate 0.15% among 96,000;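 active means mean replicate inhibition above about 25%, with at least 55% of replicates also reaching it, limit read from the data, passing the limit was not always enough; inconclusive means only one of those two conditions met; inactive means neither condition met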
Target sequence (Q9H3R0 2-372 limits assumed): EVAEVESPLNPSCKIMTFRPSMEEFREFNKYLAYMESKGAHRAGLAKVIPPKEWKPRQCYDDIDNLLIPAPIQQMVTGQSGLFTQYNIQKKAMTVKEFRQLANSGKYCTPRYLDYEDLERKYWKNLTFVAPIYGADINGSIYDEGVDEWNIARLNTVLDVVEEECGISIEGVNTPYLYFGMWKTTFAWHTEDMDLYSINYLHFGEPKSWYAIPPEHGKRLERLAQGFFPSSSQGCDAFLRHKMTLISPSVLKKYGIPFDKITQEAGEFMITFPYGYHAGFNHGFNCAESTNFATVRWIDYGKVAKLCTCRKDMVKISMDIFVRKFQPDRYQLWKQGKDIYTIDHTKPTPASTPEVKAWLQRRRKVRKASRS
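System – N-terminal GST-fused human GASC-1 (KDM4C) fragment, residues 2-372 · Input – enzyme final amount 10 nM · Technique – LANCE TR-FRET, Eu antibody, ULight-streptavidin, EDTA, ex 340 nm, em 618/671 nm · Medium – HEPES buffer, pH 7.5, plus ascorbate · Incubation – enzyme reaction 30 min, then detection 60 min, both room temperature · Reagent – H3K9me3 peptide with Fe(II)/2OG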
T cruzi growth-1: blocks T. cruzi growth in NIH3T3 culture; T. cruzi beta-gal in NIH3T3, GalScreen luminescence, 90 h; inhibition, % at 8.34 µM; hit rate 5.9% among 77,000; AID 624255;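 active means mean inhibition above about 93%, with at least 55% of replicates each passing it, limit read from the data, passing the limit was not always enough; inconclusive means only one of those two conditions holds; inactive means neither condition holds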
T cruzi growth-2: Trypanosoma cruzi proliferation inhibition. T. cruzi beta-gal in NIH3T3, GalScreen luminescence, 90 h. inhibition, % at 8.35 µM. shares compounds with T cruzi growth-1. hit rate 72% among 5,600;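 active means mean replicate inhibition above about 95% and at least 55% of replicates individually reaching it, limit read from the data; inconclusive means only one of the two criteria is met; inactive means neither criterion is met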
T cruzi growth-3: Trypanosoma cruzi proliferation inhibition; shares compounds with T cruzi growth-1; T. cruzi beta-gal in NIH3T3, GalScreen luminescence, 90 h; inhibition, % at 2.09 µM; hit rate 21% among 5,600;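 active means mean inhibition above about 95%, with at least 55% of replicates also reaching it, limit read from the data; inconclusive means meets just one of the two conditions; inactive means meets neither condition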;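 further: plate controls were neutral control median for no effect and positive control median for full effect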
3T3 cytotox: kills mouse NIH/3T3 fibroblasts; cytotoxicity (signal decrease), % at 8.35 µM; shares compounds with T cruzi growth-1; NIH/3T3 viability, CellTiter-Glo ATP luminescence, 90 h; AID 651742; hit rate 14% among 5,600;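 active means mean signal decrease across replicates above about 35% based on untreated-well scatter, with enough replicates individually passing, limit read from the data; inconclusive means no rule stated though some were filed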;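 further: 0% = median of neutral control wells and 100% = median of positive control wells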
3T3 cytotox 2: cytotoxicity in mouse NIH/3T3 fibroblasts. NIH/3T3 viability, CellTiter-Glo ATP luminescence, 90 h. inhibition, % at 24.9 µM. hit rate 56% among 5,600. shares compounds with T cruzi growth-1;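 active means mean loss of cell viability signal at or above a set limit, and enough replicates individually reaching it; inconclusive means meets only the mean limit or only the replicate share; inactive means meets neither condition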;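 further: 0% = median of neutral control wells and 100% = median of positive control wells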
The depositor's hits bear a star; ? = inconclusive; · = no result shown. The sample as a whole holds a higher share of hits than the screen did.

SMILES	IDH1 mut inh	KDM4C inh	T cruzi growth-1	T cruzi growth-2	T cruzi growth-3	3T3 cytotox	3T3 cytotox 2
O=C(CSc1ncnc2scc(-c3ccccc3)c12)c1ccccc1	1	·	·	·	·	·	·
Cc1ccc(S(=O)(=O)NC(C)C(=O)Nc2cc(C(F)(F)F)ccc2Cl)cc1 (stereo not given)	0	·	·	·	·	·	·
Cc1ccccc1S(=O)(=O)N1CCCCN2[C@H](CO)[C@@H](c3ccc(-c4ccccc4)cc3)[C@@H]2C1	·	·	102*	98*	80	36*	45*
C=CCOc1ccccc1/C=N/NC(=O)CCCCCCC(=O)OC	-1	·	·	·	·	·	·
COC(=O)c1ccccc1NC(=O)COc1ccc2ccccc2c1Br	-1	·	·	·	·	·	·
Cc1cc(I)ccc1NC(=O)Cn1cc([N+](=O)[O-])cn1	0	·	·	·	·	·	·
COCC#Cc1ccc([C@@H]2[C@@H](CO)N3CCCCN(Cc4cncnc4)C[C@H]23)cc1	·	0	103*	29	18	-13	65*
C/C=C/c1ccc([C@H]2[C@@H](C#N)N(C(=O)Cc3ccccn3)[C@@H]2CO)cc1	·	-2	103*	98*	-1	3	?
OC[C@@H]1[C@H](c2ccc(-c3ccccc3)cc2)[C@H]2CN(CCC(F)(F)F)CCCCN12	·	-1	104*	103*	62	19	106*
COc1ccc(CNC2C3CC4CC(C3)CC2C4)c(OC)c1C (stereo not given)	-2	·	·	·	·	·	·
C[C@H]1CN([C@@H](C)CO)S(=O)(=O)c2ccc(C3=CCCC3)cc2O[C@H]1CN(C)Cc1ccccc1F	0	-3	94	·	·	·	·
Cc1ccc(NS(=O)(=O)c2ccc(NS(=O)(=O)c3ccc4c(c3)OCCO4)cc2)c(C)c1	0	·	·	·	·	·	·
CCCNC(=O)C[C@@H]1CC[C@@H]2[C@H](COC[C@@H](O)CN2Cc2ccccc2F)O1	·	0	111*	31	-14	-16	0
CO[C@@H](CN(C)S(=O)(=O)c1ccc(C)cc1)[C@@H](C)CN(Cc1ccccc1Cl)[C@@H](C)CO	0	-2	64	·	·	·	·
CCC(=O)N1CCCCN2[C@H](C1)[C@@H](c1ccc(C#Cc3ccccc3)cc1)[C@@H]2CO	·	0	94	·	·	·	·
C[C@@H]1CN([C@H](C)CO)C(=O)c2cccc(NC(=O)Nc3ccc4c(c3)OCO4)c2O[C@H]1CN(C)Cc1ccc(C(=O)Nc2ccccc2N)cc1	·	0	112*	102*	92	-1	71*
CN1C(C(=O)Nc2ccccn2)C(=O)c2ccccc2S1(=O)=O (stereo not given)	-2	·	·	·	·	·	·
COc1cccc(CN2CCCCN3[C@H](CO)[C@@H](c4ccc(C#Cc5cccnc5)cc4)[C@H]3C2)c1	·	1	94	·	·	·	·
CCCCCC1OC2=C(C(=O)N(OC)C2CSCC(O)C(=O)O)C(O)C1(C)O (stereo not given)	0	·	·	·	·	·	·
COc1ccc(NC(=O)COc2ccccc2Cl)cc1NC(=O)c1ccco1	1	·	·	·	·	·	·
C[C@H](CO)N1C[C@H](C)[C@@H](CN(C)Cc2ccc(C(=O)O)cc2)Oc2ncc(C#CCN(C)C)cc2C1=O	-1	3	-21	·	·	·	·
COC(=O)c1cc(OC)c(OC)cc1NC(=O)COc1cc(Cl)c(Cl)cc1Cl	0	·	·	·	·	·	·
CC=Cc1ccc2n(c1=O)C[C@H]1[C@H](CO)[C@@H](C(=O)Nc3ccccc3)[C@@H]2N1C(=O)CC (mixture of isomers)	·	0	9	·	·	·	·
COc1ccc(S(=O)(=O)Nc2ccc3c(c2)C(=O)N([C@H](C)CO)C[C@H](C)[C@@H](CN(C)C(=O)NC(C)C)O3)cc1	0	0	-33	·	·	·	·
C[C@@H]1CN([C@@H](C)CO)C(=O)c2cc(NC(=O)Cc3cn(C)c4ccccc34)ccc2O[C@H]1CN(C)Cc1ccc(C(F)(F)F)cc1	-4	5	113*	105*	-1	10	?
SMILES	IDH1 mut inh	KDM4C inh	T cruzi growth-1	T cruzi growth-2	T cruzi growth-3	3T3 cytotox	3T3 cytotox 2
COC(=O)c1c(NC(=O)C(C)Oc2ccc(F)cc2)sc(C(C)=O)c1C (stereo not given)	0	·	·	·	·	·	·
C[C@@H]1CN([C@@H](C)CO)C(=O)c2cc(NC(=O)Cc3cn(C)c4ccccc34)ccc2O[C@@H]1CN(C)Cc1ccc(Oc2ccccc2)cc1	0	16	93*	96*	?	30	76*
C[C@@H]1CCCCO[C@@H](CN(C)C(=O)C2CCCCC2)[C@@H](C)CN([C@@H](C)CO)C(=O)c2cc(NC(=O)Nc3cccc4ccccc34)ccc2O1	·	1	110*	106*	65	-9	-27
CN1C(=O)c2cc(NC(=O)c3cnccn3)ccc2OC[C@@H]2O[C@H](CC(=O)N[C@H]3CCN(Cc4ccccc4)C3)CC[C@H]21	·	0	81	·	·	·	·
CCS(=O)(=O)N1CCCCN2[C@H](C1)[C@H](c1ccc(-c3ccc(C#N)cc3)cc1)[C@@H]2CO	·	-1	23	·	·	·	·
C[C@@H]1CCCCO[C@H](CN(C)S(=O)(=O)c2ccc(F)cc2)[C@@H](C)CN([C@H](C)CO)C(=O)c2cc(NC(=O)Nc3ccc(C(F)(F)F)cc3)ccc2O1	1	·	103*	109*	79	16	51*
Cc1cc(C)n(C(=O)c2ccc(COc3c(F)c(F)cc(F)c3F)o2)n1	0	·	·	·	·	·	·
C[C@@H]1CN([C@@H](C)CO)C(=O)c2cc(NC(=O)Nc3ccc4c(c3)OCO4)ccc2O[C@@H](C)CCCCO[C@H]1CN(C)C	-1	0	100*	112*	8	-3	6
C[C@H]1CCCCO[C@@H](CN(C)S(=O)(=O)c2ccc(F)cc2)[C@@H](C)CN([C@@H](C)CO)C(=O)c2cc(NC(=O)NC3CCCCC3)ccc2O1	-10	-1	69	·	·	·	·
CC(C)N(Cc1nc(-c2ccccc2Cl)no1)S(=O)(=O)c1ccc([N+](=O)[O-])cc1	0	·	·	·	·	·	·
Cc1ccccc1-c1ccc([C@@H]2[C@H](CO)N3CCCCN(C(=O)c4cccnc4)C[C@@H]23)cc1	·	-1	71	·	·	·	·
C[C@H](CO)N1C[C@H](C)[C@@H](CN(C)C(=O)C2CCC2)Oc2cc(C#CC3CC3)ccc2S1(=O)=O	-2	-2	76	·	·	·	·
Cc1cccc(-c2ccc([C@H]3[C@H](CO)N4CCCCN(Cc5cccnc5)C[C@@H]34)cc2)c1	·	·	104*	106*	68	22	101*
CCCNC(=O)[C@H]1[C@H](CO)[C@H]2Cn3c(ccc(C4=CCCC4)c3=O)[C@@H]1N2C(C)=O	·	5	-4	·	·	·	·
